Here are results for 1 substance from paper PMC5383082 (International Journal of Nanomedicine, 2017).

A short description of data set [1]: Pharmacokinetic analysis of plasma DOX after intravenous injection. The conditions noted are these: Kunming mice, i.v. 5 mg/kg DOX, noncompartmental. It is filed as in vivo.
For data set [2], the system named is KB cells. Nature of the data set: Apoptosis assay. It is filed as cell-based. The conditions noted are these: 3 μg/mL DOX. The method in brief:
(§1)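 HeLa or KB cells were seeded at 4×10^5 per well, cultured 24 h, then exposed to conjugates at 3 μg/mL DOX for 24 h at 37°C. For receptor blocking, 1 mM free folate was added before the drug. Trypsinized and floating cells were pooled and stained with annexin V-FITC/PI. 20,000 cells per sample were analysed by flow cytometry, with FSC/SSC gating to exclude debris. Q2 was scored as late and Q4 as early apoptosis. Mean ± SD, three independent experiments.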

Data set [3] concerns KB cells. Nature of the data set: MTT cytotoxicity assay. It is filed as cell-based. The method in brief:
(§2)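 Cells kept in folate-free medium were seeded at 5×10^3 per well and grown 24 h. They were then exposed for 2 h at 37°C to serial dilutions of 1.56–25.00 μg/mL DOX equivalent, followed by 72 h in drug-free DMEM. MTT (5 mg/mL stock) was added for 4 h, formazan was dissolved in DMSO and absorbance read at 490 nm. Five parallel experiments; mean ± SD.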

The next data set has as its system Subcutaneous KB tumors. Nature of the data set: KB xenograft tumor mouse model. It is filed as in vivo, BALB/c nude mice. The conditions noted are these: KB xenograft nude mice, single i.v. dose 8 mg/kg DOX. The method in brief:
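Female BALB/c nude mice (6–8 weeks, 16–18 g) were inoculated subcutaneously in the front armpit with 2.5×10^6 KB cells. Once tumors were established, mice got a single tail-vein injection of 8 mg/kg DOX equivalent; saline served as control. Tumors were measured every 4 days, with volume = length × width² × 0.52. Body weight was recorded every 4 days and survival was followed. n=6 per group; mean ± SD.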

In data set [4] the test system is KB cells. Nature of the data set: Cellular uptake. It is filed as cell-based. The method in brief: (§3)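 Cells were grown 48 h in folate-free RPMI 1640, then given conjugates at 5 μg/mL DOX for 1 h at 37°C. For blocking, 1 mM free folate was added before the conjugates. For microscopy, monolayers were rinsed 3× with PBS, fixed in 4% paraformaldehyde for 15 min and imaged by fluorescence at equal exposure. For flow cytometry, 3×10^5 trypsinized cells per tube received the same treatment and were rinsed before reading.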

For data set [5], the system named is HeLa cells. Nature of the data set: MTT cytotoxicity assay. It is filed as cell-based. The method in brief:
as §2
For orientation: Tetrazolium dyes change colour on reduction, which living cells bring about.

The subject of data set [6] is HeLa cells. Nature of the data set: Apoptosis assay. It is filed as cell-based. Particulars: 3 μg/mL DOX. The method in brief:
as §1

The nature of data set [7]: Tissue distribution of DOX after intravenous injection. It is filed as in vivo. Particulars: mice, i.v. 5 mg/kg, compared with free DOX. Put shortly: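 Male Kunming mice (~25 g, 6–8 weeks) received 5 mg/kg DOX equivalent intravenously. Heart, liver, spleen and kidney were collected at 30 min and 3 h. Tissue was homogenized in ethanol/HCl/water and centrifuged at 12,000 rpm for 15 min. DOX in the supernatant was measured by fluorescence spectrophotometry. n=4; mean ± SD.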

Data set [8] deals with HeLa cells. Nature of the data set: Cellular uptake. It is filed as cell-based. The method in brief:
as §3

The mark [9] stands for this setting: 2 h drug incubation then 72 h culture, DOX concentration, mean ± SD.

On to “folate-polyethylene glycol-immunoglobulin G-doxorubicin [FA-PEG-IgG-DOX]”, for which, in data set [1], the “AUC(0–∞)” value is 992.943 μg/mL⋅h, the CLz was 0.19 mL/day/kg, the Cmax worked out at 225.275 ng/mL and the Vz was determined as 0.070 L/kg. Further, the “proapoptotic effect after pretreatment with 1 mM folate” value with KB cells [2] was “significantly diminished”. Further, in the data set on KB cells [3], the “IC50 as fraction of that of IgG-DOX” value was “about 1/12” and the “antitumor activity, times higher than IgG-DOX” value is listed as “at least 8 times”. In addition, the concentration for half-maximal inhibition (IC50) in the data set on KB cells [3] (setting [9]) came to 1.78 ± 0.4 µg/mL. In the data set with Subcutaneous KB tumors, the body weight change result was “minor body weight reduction”, the “survival of treated mice” value is recorded as “prolonged the survival of treated mice compared with DOX” and the “tumor growth from day 12 to day 25” value is on record as “maintained a very low growth rate”. In addition, the “average tumor size at day 25 after injection” value in the data set with Subcutaneous KB tumors (day 25) came out at 553 mm^3. In the data set on KB cells [4] (5 μg/mL DOX, 1 h, 37°C), the “fluorescence intensity (microscopy)” value is recorded as “apparently higher than IgG-DOX”. The “uptake after 1 mM folate pretreatment (microscopy)” value in the data set on KB cells [4] (1 mM folate pretreatment) is recorded as “could be blocked”. In the data set on HeLa cells [5], the “IC50 as fraction of that of IgG-DOX” value is “about 1/8” and the “antitumor activity, times higher than IgG-DOX” value is “at least 8 times”. For the same substance, in the data set with HeLa cells [5] (setting [9]), the IC50 came to 3.22 ± 0.9 µg/mL. In addition, the “proapoptotic effect after pretreatment with 1 mM folate” value in the data set with HeLa cells [6] is on record as “significantly diminished”. The “DOX concentration in the heart” value in data set [7] was “at the same level with that following free DOX injection”. Further, the “fluorescence intensity (microscopy)” value with HeLa cells [8] (5 μg/mL DOX, 1 h, 37°C) is “apparently higher than IgG-DOX”. For the same substance, the “uptake after 1 mM folate pretreatment (microscopy)” value with HeLa cells [8] (1 mM folate pretreatment) is “could be blocked”.

The term Cmax denotes the peak of the concentration-time curve. The term Vz denotes the apparent volume that relates the amount in the body to the concentration in plasma or blood. Usually IC50 stands for the concentration at which inhibition is half-maximal.
